The values below come from ChEMBL document CHEMBL4364290, “Light-controlled inhibition of BRAFV600E kinase” (Eur J Med Chem, 2019).

Active and inactive are the calls of the source. The calls are words filed in the database; no cut-off is given here. Some results are limits rather than exact numbers.

A short description of series [1]: Drug isomerization in DMSO-d6 assessed as cis isomer level at PSS at 2 mg/ml irradiated at 365 nm light measured immediately by 1H-NMR spectroscopic analysis.
Series [2] in a line: Stability in bovine plasma irradiated with white light at 10 uM by LCMS analysis. The following applies: cattle. The format is ADME, cell-free, Bos taurus.
A short description of series [3]: Drug isomerization in bovine plasma assessed as cis-isomer formation at 10 uM irradiated with 365 nm light by LCMS analysis. The series is classed as ADME, cell-free, Bos taurus. Particulars: cattle.
Series [4] can be described thus: Absorption property of the compound in pH 7.5 tris HCl buffer assessed as maximum absorption wavelength. The format is physicochemical. The gist of the method: (§1)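 λmax of the trans isomer recorded in DMSO and in BRAF assay buffer.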
The target of series [5] is Serine/threonine-protein kinase B-raf (Homo sapiens, UniProt P15056, V600E). The series is described as follows: Inhibition of human recombinant N-terminal GST/His6-tagged BRAF V600E mutant (Q417 to H766 residues) expressed in Sf9 insect cells using MEK1 as substrate measured after 1 hr using preheated compound at 60 degC for 30 mins by Western blot analysis.
Chain of Serine/threonine-protein kinase B-raf (P15056 2-766 V600E limits assumed): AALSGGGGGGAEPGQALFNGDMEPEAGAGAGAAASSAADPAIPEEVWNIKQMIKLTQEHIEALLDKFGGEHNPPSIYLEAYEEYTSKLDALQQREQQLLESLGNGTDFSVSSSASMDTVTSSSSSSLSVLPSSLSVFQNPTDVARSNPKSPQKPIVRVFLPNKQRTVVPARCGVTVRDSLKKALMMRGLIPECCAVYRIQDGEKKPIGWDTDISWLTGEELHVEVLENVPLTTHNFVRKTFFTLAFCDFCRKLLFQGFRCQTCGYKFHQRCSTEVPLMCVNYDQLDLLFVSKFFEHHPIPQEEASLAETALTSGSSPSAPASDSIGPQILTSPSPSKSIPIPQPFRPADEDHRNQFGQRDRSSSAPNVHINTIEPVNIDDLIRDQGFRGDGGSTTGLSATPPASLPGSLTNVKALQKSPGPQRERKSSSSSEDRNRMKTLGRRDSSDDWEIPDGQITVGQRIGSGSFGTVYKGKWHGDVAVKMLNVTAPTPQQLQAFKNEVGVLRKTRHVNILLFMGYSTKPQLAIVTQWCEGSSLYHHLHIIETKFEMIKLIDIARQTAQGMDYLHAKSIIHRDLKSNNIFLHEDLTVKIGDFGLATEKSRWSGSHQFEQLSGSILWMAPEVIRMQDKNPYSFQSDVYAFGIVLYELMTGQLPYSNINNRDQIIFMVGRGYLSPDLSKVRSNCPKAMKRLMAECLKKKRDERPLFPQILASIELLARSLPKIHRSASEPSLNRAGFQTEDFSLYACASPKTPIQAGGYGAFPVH
Series [6] is described as follows: Stability of the compound in DMSO-D6 at 2 mg/ml by 1H-19F NMR analysis. Particulars: read-out: Stability. The series is classed as physicochemical.
For series [7], the system named is Serine/threonine-protein kinase B-raf (Homo sapiens), P15056 [V600E]. The series is described as follows: Reversible inhibition of human recombinant N-terminal GST/His6-tagged BRAF V600E mutant (Q417 to H766 residues) expressed in Sf9 insect cells using MEK1 as substrate at 1 uM pre-irradiated with 365 nm light for 45 mins followed by thermal activation at 60 degC for 30 mins and subsequent light irradiation at 365 nm for 45 mins by Western blot analysis.
Chain of Serine/threonine-protein kinase B-raf (Homo sapiens), P15056 [V600E] (P15056 whole entry V600E, the tested form may be a part): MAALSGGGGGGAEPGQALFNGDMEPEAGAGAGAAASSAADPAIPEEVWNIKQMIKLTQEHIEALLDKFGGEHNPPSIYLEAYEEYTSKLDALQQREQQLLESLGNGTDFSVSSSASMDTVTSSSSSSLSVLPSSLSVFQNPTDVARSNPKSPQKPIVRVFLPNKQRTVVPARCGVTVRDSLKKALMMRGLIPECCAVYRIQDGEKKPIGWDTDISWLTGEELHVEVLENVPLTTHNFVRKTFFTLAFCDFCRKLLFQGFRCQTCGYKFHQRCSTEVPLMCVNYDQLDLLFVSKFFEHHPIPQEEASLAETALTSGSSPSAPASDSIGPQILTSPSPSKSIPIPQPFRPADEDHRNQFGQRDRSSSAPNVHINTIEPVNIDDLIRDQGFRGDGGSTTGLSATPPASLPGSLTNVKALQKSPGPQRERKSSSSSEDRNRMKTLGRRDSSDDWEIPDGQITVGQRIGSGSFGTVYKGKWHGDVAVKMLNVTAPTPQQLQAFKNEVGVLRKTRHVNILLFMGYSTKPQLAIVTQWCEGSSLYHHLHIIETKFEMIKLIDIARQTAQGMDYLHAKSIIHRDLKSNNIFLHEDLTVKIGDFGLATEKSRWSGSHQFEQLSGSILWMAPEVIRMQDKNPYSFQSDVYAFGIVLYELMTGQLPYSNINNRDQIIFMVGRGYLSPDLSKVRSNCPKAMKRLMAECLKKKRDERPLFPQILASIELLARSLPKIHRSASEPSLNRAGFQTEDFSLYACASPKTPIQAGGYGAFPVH

For series [8] the test system is unchanged. The series is described as follows: Inhibition of BRAF V600E mutant in human SK-MEL-28 using peptide as substrate using preheated compound at 60 degC for 30 mins measured under dark condition by STK-Pamchip array-based method. The series is classed as cell-based. In outline: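 SK-Mel-28 cell lysates treated with DMSO control or inhibitor, either dark (thermally adapted) or irradiated with 365 nm light; kinase activity profiled on PamGene STK peptide chips.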

Series [9] can be described thus: Drug isomerization in DMSO-d6 irradiated at 365 nm assessed as cis isomer level at PSS at 2 mg/ml measured after 45 mins under room temperature by 1H and 19F-NMR spectroscopic analysis.
The nature of series [10]: Drug isomerization in bovine plasma at 10 uM measured after 20 hrs at 37 degC by LCMS analysis. The series is classed as ADME, cell-free, Bos taurus. Particulars: cattle.
Series [11] can be described thus: Absorption property of the compound in DMSO assessed as maximum absorption wavelength. The format is physicochemical. The gist of the method: as §1
Series [12] can be described thus: Stability of thermally adapted compound in bovine plasma at 10 uM after 1 hr at 37 degC by LCMS analysis. The format is ADME, cell-free, Bos taurus. Particulars: cattle.
The test system of the next series is A-375. The series is described as follows: Dark toxicity against human A375 cells harboring BRAF V600E mutant assessed as reduction in cell viability at 10 uM incubated for 24 hrs using preheated compound at 60 degC for 60 mins by MTS assay. The format is cell-based. Particulars: a-375, 24 h, in the assay text read “30 mins” for “60 mins”. The gist of the method:
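A375 melanoma cells (BRAF V600E) exposed 24 h to 10 µM compound, thermally adapted or 365 nm-irradiated, versus DMSO control; viability by MTS assay.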
A general note: Tetrazolium dyes change colour on reduction, which living cells bring about.

Series [13] is described as follows: Drug isomerization in DMSO-d6 irradiated at 365 nm assessed as cis isomer level at PSS at 2 mg/ml measured after 90 mins under room temperature by 1H and 19F-NMR spectroscopic analysis.

As a reminder, the IC50 is the point on the concentration scale where inhibition reaches its midpoint. `COc1n[nH]c2ncc(NC(=O)c3c(F)ccc(/N=N/c4ccccc4)c3F)cc12`: the Drug metabolism in [1] was 37%; in series [9], 46%; in [10] it was “Metabolite_Detected”; in series [13], 55%. In addition, the Stability result in series [2], in [3] and in [12] was “Unstable” in each case. Besides, the results for the Activity (in [4]; in series [11]; in the series on A-375) were 328 nm, 332 nm and “Non-Toxic”, respectively. Also, in series [5], the half-maximal inhibitory concentration (IC50) was 1680 nM. In addition, the remaining at 2 mg/ml in [6] was over 95%. The inhibition result in [7] and in series [8] was “Active” throughout.
